Tests used:
Assay type in all cases: functional
[1] = system: IGROV-1; assay: Anticancer activity against human IGROV1 cells after 48 hrs by sulforhodamine B assay; conditions: IGROV-1, 48 h
In short: (§1)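 NCI 60-cell-line screen. Cells grown in RPMI 1640 with 5% FBS and 2 mM L-glutamine, plated at 5000–40,000 cells/well, and preincubated 24 h at 37 °C under 5% CO2. Compounds were taken from DMSO stocks and tested at five final concentrations, 10^-4 to 10^-8 M, for 48 h. Cells were TCA-fixed, stained with 0.4% SRB, and read at 515 nm. GI50, TGI and LC50 were derived as log molar values.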

[2] = system: RXF 393; assay: Anticancer activity against human RXF393 cells after 48 hrs by sulforhodamine B assay; conditions: RXF 393, 48 h; in short: as §1
[3] = Anticancer activity against human Hs 578T cells after 48 hrs by sulforhodamine B assay; in short: as §1
[4] = system: MOLT-4; assay: Anticancer activity against human MOLT4 cells after 48 hrs by sulforhodamine B assay; conditions: MOLT-4, 48 h; in short: as §1
[5] = system: CAKI-1; assay: Anticancer activity against human Caki1 cells after 48 hrs by sulforhodamine B assay; conditions: CAKI-1, 48 h; in short: as §1
[6] = system: BT-549; assay: Anticancer activity against human BT549 cells after 48 hrs by sulforhodamine B assay; conditions: BT-549, 48 h; in short: as §1
[7] = system: SK-MEL-5; assay: Anticancer activity against human SK-MEL-5 cells after 48 hrs by sulforhodamine B assay; conditions: SK-MEL-5, 48 h; in short: as §1
[8] = system: MDA-MB-231; assay: Anticancer activity against human MDA-MB-231 cells after 48 hrs by sulforhodamine B assay; conditions: MDA-MB-231, 48 h; in short: as §1
[9] = system: SF-295; assay: Anticancer activity against human SF295 cells after 48 hrs by sulforhodamine B assay; conditions: SF-295, 48 h; in short: as §1
[10] = system: LOX IMVI; assay: Anticancer activity against human LOXIMVI cells after 48 hrs by sulforhodamine B assay; in short: as §1
[11] = system: MDA-N; assay: Anticancer activity against human MDA-N cells after 48 hrs by sulforhodamine B assay; in short: as §1
[12] = system: SK-MEL-2; assay: Anticancer activity against human SK-MEL-2 cells after 48 hrs by sulforhodamine B assay; conditions: SK-MEL-2, 48 h; in short: as §1
[13] = system: A549; assay: Anticancer activity against human A549 cells after 48 hrs by sulforhodamine B assay; conditions: A549, 48 h; in short: as §1
[14] = system: SK-MEL-28; assay: Anticancer activity against human SK-MEL-28 cells after 48 hrs by sulforhodamine B assay; conditions: SK-MEL-28, 48 h; in short: as §1
[15] = system: OVCAR-4; assay: Anticancer activity against human OVCAR4 cells after 48 hrs by sulforhodamine B assay; conditions: OVCAR-4, 48 h; in short: as §1
[16] = system: UACC-62; assay: Anticancer activity against human UACC62 cells after 48 hrs by sulforhodamine B assay; conditions: UACC-62, 48 h
In short: (§2)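 NCI 60-cell-line panel; cells grown in RPMI 1640 with 5% FBS and 2 mM L-glutamine, plated at 5000–40,000 cells/well and preincubated 24 h at 37 °C, 5% CO2. Compounds came from DMSO stocks diluted in medium with gentamicin and were tested at five final concentrations, 10^-4 to 10^-8 M, for 48 h. Cells were fixed with TCA, stained with SRB and read at 515 nm. GI50, TGI and LC50 were derived as log molar values.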

[17] = system: SNB-75; assay: Anticancer activity against human SNB75 cells after 48 hrs by sulforhodamine B assay; conditions: SNB-75, 48 h; in short: as §2
[18] = system: K562; assay: Anticancer activity against human K562 cells after 48 hrs by sulforhodamine B assay; conditions: K562, 48 h; in short: as §1
[19] = system: 786-0; assay: Anticancer activity against human 786-0 cells after 48 hrs by sulforhodamine B assay; conditions: 786-0, 48 h; in short: as §1
[20] = system: HCC 2998; assay: Anticancer activity against human HCC2998 cells after 48 hrs by sulforhodamine B assay; conditions: HCC 2998, 48 h; in short: as §1
[21] = system: HCT-15; assay: Anticancer activity against human HCT15 cells after 48 hrs by sulforhodamine B assay; conditions: HCT-15, 48 h; in short: as §1
[22] = system: NCI-H322M; assay: Anticancer activity against human NCI-H322M cells after 48 hrs by sulforhodamine B assay; in short: as §1
[23] = system: EKVX; assay: Anticancer activity against human EKVX cells after 48 hrs by sulforhodamine B assay; in short: as §1
[24] = system: T47D; assay: Anticancer activity against human T47D cells after 48 hrs by sulforhodamine B assay; in short: as §2
[25] = system: SR; assay: Anticancer activity against human SR cells after 48 hrs by sulforhodamine B assay; in short: as §2
[26] = system: NCI/ADR-RES; assay: Anticancer activity against human NCI/ADR-RES cells after 48 hrs by sulforhodamine B assay; in short: as §1
[27] = system: ACHN; assay: Anticancer activity against human ACHN cells after 48 hrs by sulforhodamine B assay; in short: as §1
[28] = system: KM12; assay: Anticancer activity against human KM12 cells after 48 hrs by sulforhodamine B assay; conditions: KM12, 48 h; in short: as §1
[29] = system: UO-31; assay: Anticancer activity against human UO31 cells after 48 hrs by sulforhodamine B assay; conditions: UO-31, 48 h; in short: as §2
[30] = system: PC-3; assay: Anticancer activity against human PC3 cells after 48 hrs by sulforhodamine B assay; conditions: PC-3, 48 h; in short: as §1
[31] = system: SNB-19; assay: Anticancer activity against human SNB19 cells after 48 hrs by sulforhodamine B assay; conditions: SNB-19, 48 h; in short: as §2
[32] = system: SN12C; assay: Anticancer activity against human SN12C cells after 48 hrs by sulforhodamine B assay; in short: as §2
[33] = system: NCI-H522; assay: Anticancer activity against human NCI-H522 cells after 48 hrs by sulforhodamine B assay; conditions: NCI-H522, 48 h; in short: as §1
[34] = system: DU-145; assay: Anticancer activity against human DU145 cells after 48 hrs by sulforhodamine B assay; conditions: DU-145, 48 h; in short: as §1
[35] = system: NCI-H226; assay: Anticancer activity against human NCI-H226 cells after 48 hrs by sulforhodamine B assay; conditions: NCI-H226, 48 h; in short: as §1
[36] = system: NCI-H460; assay: Anticancer activity against human NCI-H460 cells after 48 hrs by sulforhodamine B assay; conditions: NCI-H460, 48 h; in short: as §1
[37] = system: OVCAR-8; assay: Anticancer activity against human OVCAR8 cells after 48 hrs by sulforhodamine B assay; conditions: OVCAR-8, 48 h; in short: as §1
[38] = system: TK-10; assay: Anticancer activity against human TK10 cells after 48 hrs by sulforhodamine B assay; conditions: TK-10, 48 h; in short: as §2
[39] = system: SW-620; assay: Anticancer activity against human SW620 cells after 48 hrs by sulforhodamine B assay; conditions: SW-620, 48 h; in short: as §2
[40] = system: MCF7; assay: Anticancer activity against human MCF7 cells after 48 hrs by sulforhodamine B assay; conditions: MCF7, 48 h; in short: as §1
[41] = system: SK-OV-3; assay: Anticancer activity against human SKOV3 cells after 48 hrs by sulforhodamine B assay; conditions: SK-OV-3, 48 h; in short: as §1
[42] = system: A498; assay: Anticancer activity against human A498 cells after 48 hrs by sulforhodamine B assay; conditions: A498, 48 h; in short: as §1
[43] = system: M14; assay: Anticancer activity against human M14 cells after 48 hrs by sulforhodamine B assay; conditions: M14, 48 h; in short: as §1
[44] = system: SF-539; assay: Anticancer activity against human SF539 cells after 48 hrs by sulforhodamine B assay; conditions: SF-539, 48 h; in short: as §1
[45] = system: CCRF-CEM; assay: Anticancer activity against human CCRF-CEM cells after 48 hrs by sulforhodamine B assay; in short: as §1

Q: Which results are given for `O=C(Nc1nccs1)NC(C(F)(F)F)C(F)(F)F`?
A: GI50 [1]: 95.5 µM; GI50 [2]: 77.6 µM; GI50 [3]: 22.4 µM; GI50 [4]: 40.7 µM; GI50 [5]: 55 µM; GI50 [6]: 46.8 µM; GI50 [7]: 38.9 µM; GI50 [8]: 58.9 µM; GI50 [9]: 43.7 µM; GI50 [10]: 58.9 µM; GI50 [11]: > 100 µM; GI50 [12]: 45.7 µM; GI50 [13]: 60.3 µM; GI50 [14]: > 100 µM; GI50 [15]: 39.8 µM; GI50 [16]: 63.1 µM; GI50 [17]: 55 µM; GI50 [18]: 36.3 µM; GI50 [19]: > 100 µM; GI50 [20]: 31.6 µM; GI50 [21]: 66.1 µM; GI50 [22]: 87.1 µM; GI50 [23]: 41.7 µM; GI50 [24]: 45.7 µM; GI50 [25]: 24 µM; GI50 [26]: 33.1 µM; GI50 [27]: 55 µM; GI50 [28]: 39.8 µM; GI50 [29]: 35.5 µM; GI50 [30]: 38 µM; GI50 [31]: 49 µM; GI50 [32]: 43.7 µM; GI50 [33]: 23.4 µM; GI50 [34]: 63.1 µM; GI50 [35]: 57.5 µM; GI50 [36]: 34.7 µM; GI50 [37]: 39.8 µM; GI50 [38]: 51.3 µM; GI50 [39]: > 100 µM; GI50 [40]: 40.7 µM; GI50 [41]: > 100 µM; GI50 [42]: 95.5 µM; GI50 [43]: > 100 µM; GI50 [44]: > 100 µM

Q: Which GI50 [1] does the source give for `O=c1[nH]cc(F)c(=O)[nH]1` [FLUOROURACIL] here?
A: 1.23 µM

Q: And the GI50 [2]?
A: 2.63 µM

Q: And the GI50 [3]?
A: 9.77 µM

Q: And the GI50 [4]?
A: 0.355 µM

Q: What about the GI50 [5] of the same compound?
A: 0.0724 µM

Q: What about the GI50 [6] of the same compound?
A: 10.7 µM

Q: What about the GI50 [7] of the same compound?
A: 0.468 µM

Q: And the GI50 [8]?
A: 6.61 µM

Q: And the GI50 [9]?
A: 0.229 µM

Q: What about the GI50 [10] of the same compound?
A: 0.245 µM

Q: What about the GI50 [12] of the same compound?
A: 56.2 µM

Q: And the GI50 [13]?
A: 0.191 µM

Q: And the GI50 [14]?
A: 1.02 µM

Q: What about the GI50 [15] of the same compound?
A: 4.47 µM

Q: What about the GI50 [16] of the same compound?
A: 0.525 µM

Q: What about the GI50 [17] of the same compound?
A: 79.4 µM

Q: What about the GI50 [18] of the same compound?
A: 3.55 µM

Q: What about the GI50 [19] of the same compound?
A: 0.724 µM

Q: What about the GI50 [20] of the same compound?
A: 0.0525 µM

Q: What about the GI50 [21] of the same compound?
A: 0.11 µM

Q: And the GI50 [22]?
A: 0.178 µM

Q: And the GI50 [23]?
A: 61.7 µM

Q: And the GI50 [24]?
A: 8.13 µM

Q: And the GI50 [25]?
A: 0.024 µM

Q: What about the GI50 [26] of the same compound?
A: 0.316 µM

Q: What about the GI50 [27] of the same compound?
A: 0.295 µM

Q: What about the GI50 [28] of the same compound?
A: 0.214 µM

Q: And the GI50 [45]?
A: 9.77 µM

Q: What about the GI50 [29] of the same compound?
A: 1.41 µM

Q: And the GI50 [30]?
A: 2.34 µM

Q: And the GI50 [31]?
A: 3.8 µM

Q: What about the GI50 [32] of the same compound?
A: 0.501 µM

Q: And the GI50 [33]?
A: 7.24 µM

Q: And the GI50 [34]?
A: 0.363 µM

Q: And the GI50 [35]?
A: 55 µM

Q: What about the GI50 [36] of the same compound?
A: 0.0562 µM

Q: What about the GI50 [37] of the same compound?
A: 1.74 µM

Q: What about the GI50 [38] of the same compound?
A: 1.12 µM

Q: And the GI50 [39]?
A: 0.933 µM

Q: And the GI50 [40]?
A: 0.0794 µM

Q: And the GI50 [41]?
A: 21.9 µM

Q: What about the GI50 [42] of the same compound?
A: 0.398 µM

Q: And the GI50 [43]?
A: 0.977 µM

Q: What about the GI50 [44] of the same compound?
A: 0.0631 µM

From ChEMBL document CHEMBL1155222, “Synthesis and anticancer activity of N-bis(trifluoromethyl)alkyl-N'-thiazolyl and N-bis(trifluoromethyl)alkyl-N'-benzothiazolyl ureas” (2009)
